The values below come from ChEMBL document CHEMBL1125651, “Nucleosides and nucleotides. 95. Improved synthesis of 1-(2-azido-2-deoxy-beta-D-arabinofuranosyl)cytosine (cytarazid) and -thymine. Inhibitory spectrum of cytarazid on the growth of various human tumor cells in vitro” (J Med Chem, 1991).

Molecules are shown by their SMILES. Converted amounts (≈) assume the structure as drawn.

As a reminder, the IC50 is the concentration needed to halve the response being measured. One may read the inhibition as the drop in the measured response relative to a control, in per cent.

One experiment relates to MKN-28. The experiment can be described thus: In vitro inhibitory effect measured against human stomach adenocarcinoma MKN-28 tumor cells. The class given is functional, cell-based. The method in brief: (§1)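 Cells seeded at 1 × 10^4 cells/mL in RPMI 1640 with 10% heat-inactivated FBS and 50 μg/mL kanamycin. Cultured 72 h at 37 °C in a CO2 incubator with a range of compound concentrations. Viability read by MTT colorimetric assay at OD 570 nm against untreated control wells. IC50 is the μg/mL concentration giving 50% growth inhibition; representative of three separate experiments.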

Experiment [1] relates to PC-13. Briefly: In vitro inhibitory effect measured against human lung large-cell carcinoma PC-13 tumor cells at 100 ug/mL. The class given is functional. The method in brief:
(§2)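 MTT viability assay after 72 h exposure at 37 °C in a CO2 incubator. Cells at 1 × 10^4 cells/mL in RPMI 1640 with 10% heat-inactivated FBS and 50 μg/mL kanamycin. Percent inhibition = [1 − OD570 of sample/OD570 of untreated control] × 100. Representative of three separate experiments.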

A further experiment has as its system HOS-TE85. The experiment can be described thus: In vitro inhibitory effect measured against human osteosarcoma MNNG-HOS tumor cells. In kind it is functional, cell-based. The method in brief: as §1
Experiment [2] deals with U2OS. The experiment can be described thus: In vitro inhibitory effect measured against human osteosarcoma U20-S tumor cells at 100 ug/mL. The class given is functional. The method in brief:
as §2

The subject of a further experiment is HT-1080. The experiment can be described thus: In vitro inhibitory effect measured against human fibrosarcoma HT1080 tumor cells. The class given is functional, cell-based. The method in brief:
as §1

The test system of another experiment is SAOS-2. The experiment can be described thus: In vitro inhibitory effect measured against human osteosarcoma SAOS-2 tumor cells. The class given is functional, cell-based. The method in brief:
as §1

The subject of another experiment is NCC. Briefly: In vitro inhibitory effect measured against human renal cell carcinoma NCC-nu tumor cells. In kind it is functional, cell-based. The method in brief:
as §1

Experiment [3] deals with ST-KM-1. The experiment can be described thus: In vitro inhibitory effect measured against human stomach adenocarcinoma ST-KM tumor cells at 100 ug/mL. The class given is functional. The method in brief: as §2
In experiment [4] the test system is PC-3. The experiment can be described thus: In vitro inhibitory effect measured against human lung adenocarcinoma PC-3 tumor cells at 100 ug/mL. The class given is functional. The method in brief: as §2
In experiment [5] the test system is NUGC-4. The experiment can be described thus: In vitro inhibitory effect measured against human stomach adenocarcinoma NUGC-4 tumor cells at 100 ug/mL. In kind it is functional. In a few lines:
as §2

Experiment [6] relates to QG-56. Briefly: In vitro inhibitory effect measured against human lung suamous-cell carcinoma QG-56 tumor cells at 100 ug/mL. In kind it is functional. The method in brief: as §2
Experiment [7] concerns MFH-ST. The experiment can be described thus: In vitro inhibitory effect measured against human malignant fibrous histiocytoma MFH-ST tumor cells at 100 ug/mL. The class given is functional. The method in brief:
as §2

In a further experiment the test system is PC-8. The experiment can be described thus: In vitro inhibitory effect measured against human lung adenocarcinoma PC-8 tumor cells. The class given is functional, cell-based. In a few lines:
as §1

Experiment [8] deals with HOS. The experiment can be described thus: In vitro inhibitory effect measured against human osteosarcoma HOS tumor cells at 100 ug/mL. The class given is functional. The method in brief: as §2
In the next experiment the test system is PC-9. Briefly: In vitro inhibitory effect measured against human lung adenocarcinoma PC-9 tumor cells. In kind it is functional, cell-based. In a few lines: as §1
The subject of another experiment is KHOS-321H. Briefly: In vitro inhibitory effect measured against human osteosarcoma KHOS-321H tumor cells. The class given is functional, cell-based. The method in brief:
as §1

For a further experiment, the system named is SK-ES1. The experiment can be described thus: In vitro inhibitory effect measured against human osteosarcoma SK-ES-1 tumor cells. The class given is functional, cell-based. The method in brief:
as §1

The test system of experiment [9] is MG-63. Briefly: In vitro inhibitory effect measured against human osteosarcoma MG-63 tumor cells at 100 ug/mL. The class given is functional. The method in brief:
as §2

For experiment [10], the system named is OST. Briefly: In vitro inhibitory effect measured against human osteosarcoma OST tumor cells at 100 ug/mL. In kind it is functional. In a few lines: as §2
Experiment [11] concerns OST. Briefly: In vitro inhibitory effect measured against human osteosarcoma OST tumor cells. The class given is functional, cell-based. The method in brief:
as §1

A further experiment deals with T-24. Briefly: In vitro inhibitory effect measured against human bladder transitional cell carcinoma T-24 tumor cells. In kind it is functional, cell-based. In a few lines: as §1
For experiment [12], the system named is ST-KM-1. Briefly: In vitro inhibitory effect measured against human stomach adenocarcinoma ST-KM tumor cells. In kind it is functional, cell-based. The method in brief: as §1
Experiment [13] has as its system U2OS. Briefly: In vitro inhibitory effect measured against human osteosarcoma U20-S tumor cells. The class given is functional, cell-based. In a few lines:
as §1

Experiment [14] relates to PC-13. Briefly: In vitro inhibitory effect measured against human lung large-cell carcinoma PC-13 tumor cells. The class given is functional, cell-based. In a few lines:
as §1

Experiment [15] concerns HOS. Briefly: In vitro inhibitory effect measured against human osteosarcoma HOS tumor cells. The class given is functional, cell-based. The method in brief: as §1
Experiment [16] concerns PC-3. Briefly: In vitro inhibitory effect measured against human lung adenocarcinoma PC-3 tumor cells. In kind it is functional, cell-based. In a few lines: as §1
For experiment [17], the system named is MG-63. Briefly: In vitro inhibitory effect measured against human osteosarcoma MG-63 tumor cells. The class given is functional, cell-based. In a few lines: as §1
For experiment [18], the system named is MFH-ST. Briefly: In vitro inhibitory effect measured against human malignant fibrous histiocytoma MFH-ST tumor cells. In kind it is functional, cell-based. The method in brief:
as §1

The next experiment relates to PC-6. The experiment can be described thus: In vitro inhibitory effect measured against human lung small-cell carcinoma PC-6 tumor cells. In kind it is functional, cell-based. In a few lines: as §1
For experiment [19], the system named is QG-56. The experiment can be described thus: In vitro inhibitory effect measured against human lung suamous-cell carcinoma QG-56 tumor cells. The class given is functional, cell-based. In a few lines: as §1
The test system of experiment [20] is NUGC-4. The experiment can be described thus: In vitro inhibitory effect measured against human stomach adenocarcinoma NUGC-4 tumor cells. In kind it is functional, cell-based. In a few lines: as §1

`Nc1ccn([C@@H]2O[C@H](CO)[C@@H](O)[C@@H]2O)c(=O)n1` [CYTARABINE]: the IC50 came out at 4.5 µg/mL (≈ 18.5 µM) with MKN-28; 2.6 µg/mL (≈ 10.7 µM) in the experiment with HOS-TE85; 0.13 µg/mL (≈ 0.534 µM) in the experiment with HT-1080; 2.7 µg/mL (≈ 11.1 µM) in the experiment with SAOS-2; 0.13 µg/mL (≈ 0.534 µM) in the experiment on NCC; 0.28 µg/mL (≈ 1.15 µM) in the experiment with PC-8. In addition, the IC50 with PC-9 stood at 1.6 µg/mL (≈ 6.58 µM); with KHOS-321H, 0.27 µg/mL (≈ 1.11 µM); with SK-ES1 it was 0.09 µg/mL (≈ 0.37 µM). The inhibition at 100 µg/mL came to 40% in the experiment on PC-13 [1]; 43.9% in the experiment on U2OS [2]; 48.6% in the experiment with ST-KM-1 [3]; 46.2% in the experiment on PC-3 [4]; 49.9% with NUGC-4 [5]; 24.4% with QG-56 [6]. In addition, the inhibition at 100 µg/mL worked out at 47.9% in the experiment on MFH-ST [7], 45.4% with HOS [8], 29.5% with MG-63 [9] and 48% in the experiment on OST [10].
For the molecule `[N-]=[N+]=N[C@H]1[C@H](O)[C@@H](CO)O[C@H]1n1ccc(N)nc1=O` [CYTARAZID], the IC50 worked out at 2.2 µg/mL (≈ 8.2 µM) in the experiment with MKN-28; 6.4 µg/mL (≈ 23.9 µM) with OST [11]; 1.5 µg/mL (≈ 5.59 µM) in the experiment with HOS-TE85; 0.56 µg/mL (≈ 2.09 µM) in the experiment on T-24; 1.6 µg/mL (≈ 5.96 µM) with HT-1080; 2.8 µg/mL (≈ 10.4 µM) with SAOS-2. Besides, the IC50 worked out at 1.8 µg/mL (≈ 6.71 µM) in the experiment with NCC; 1.1 µg/mL (≈ 4.1 µM) with ST-KM-1 [12]; 14 µg/mL (≈ 52.2 µM) with U2OS [13]; 18 µg/mL (≈ 67.1 µM) with PC-13 [14]; 9.4 µg/mL (≈ 35 µM) with HOS [15]; 18 µg/mL (≈ 67.1 µM) in the experiment on PC-3 [16]. Moreover, the 50% inhibitory concentration (IC50) with PC-8 worked out at 1.2 µg/mL (≈ 4.47 µM); with PC-9 it was 1 µg/mL (≈ 3.73 µM); with MG-63 [17], 30 µg/mL (≈ 112 µM); with MFH-ST [18], 14 µg/mL (≈ 52.2 µM); in the experiment on PC-6 it was 18 µg/mL (≈ 67.1 µM); in the experiment on KHOS-321H, 0.62 µg/mL (≈ 2.31 µM). The IC50 amounted to 5.4 µg/mL (≈ 20.1 µM) in the experiment on QG-56 [19], 1.1 µg/mL (≈ 4.1 µM) in the experiment with SK-ES1 and 1.4 µg/mL (≈ 5.22 µM) with NUGC-4 [20].
